Data published in ChEMBL document CHEMBL1126779, “Antagonism of 1-(2,5-dimethoxy-4-methylphenyl)-2-aminopropane stimulus with a newly identified 5-HT2- versus 5-HT1C-selective antagonist” (J Med Chem, 1993).

How the values were obtained:
[1] = target: Serotonin 2 (5-HT2) receptor (Rattus norvegicus) (UniProt P30994+P08909+P14842); assay: Selectivity ratio, Ki against 5-HT1C versus 5-HT2; assay type: protein assay
Method in brief: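 Rat frontal cortex homogenate (male Sprague-Dawley) was washed and preincubated 15 min at 37 °C in 50 mM Tris HCl, 0.5 mM EDTA, 10 mM MgCl2, pH 7.4, with 0.1% ascorbate and 10^-6 M pargyline. […] Nonspecific binding was set with 1.0 µM mianserin. Tubes ran 15 min at 37 °C in triplicate before filtration.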

[2] = target: T1, 5-hydroxytryptamine receptor 2C (Rattus norvegicus, UniProt P08909); assay: Tested for binding affinity against 5-hydroxytryptamine 1C receptor from rat frontal cortical regions using [3H]mesulergine as radioligand
T1 sequence (P08909 whole entry): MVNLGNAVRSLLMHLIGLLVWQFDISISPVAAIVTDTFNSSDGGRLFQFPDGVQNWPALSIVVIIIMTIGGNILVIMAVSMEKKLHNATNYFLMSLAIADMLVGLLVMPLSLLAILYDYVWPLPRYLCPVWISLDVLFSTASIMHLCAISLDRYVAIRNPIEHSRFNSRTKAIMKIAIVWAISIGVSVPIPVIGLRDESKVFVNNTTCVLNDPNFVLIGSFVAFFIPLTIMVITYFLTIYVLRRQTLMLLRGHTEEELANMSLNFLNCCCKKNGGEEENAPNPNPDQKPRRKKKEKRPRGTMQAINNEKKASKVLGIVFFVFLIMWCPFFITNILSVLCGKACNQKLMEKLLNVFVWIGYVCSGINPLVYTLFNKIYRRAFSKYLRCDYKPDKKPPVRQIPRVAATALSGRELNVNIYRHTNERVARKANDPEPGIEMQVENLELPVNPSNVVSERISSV
Method in brief: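 Rat frontal cortex homogenate (male Sprague-Dawley) was washed and preincubated 15 min at 37 °C in 50 mM Tris HCl, 0.5 mM EDTA, 10 mM MgCl2, pH 7.4, with 0.1% ascorbate and 10^-6 M pargyline. Nonspecific binding was set with 1.0 µM mianserin. Tubes ran 15 min at 37 °C in triplicate before filtration.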

[3] = target: T2, 5-hydroxytryptamine receptor 1A (Rattus norvegicus, UniProt P19327); assay: Tested for binding affinity against 5-hydroxytryptamine 1A receptor from rat frontal cortical regions using [3H]8-OH-DPAT as radioligand
T2 sequence (P19327 whole entry): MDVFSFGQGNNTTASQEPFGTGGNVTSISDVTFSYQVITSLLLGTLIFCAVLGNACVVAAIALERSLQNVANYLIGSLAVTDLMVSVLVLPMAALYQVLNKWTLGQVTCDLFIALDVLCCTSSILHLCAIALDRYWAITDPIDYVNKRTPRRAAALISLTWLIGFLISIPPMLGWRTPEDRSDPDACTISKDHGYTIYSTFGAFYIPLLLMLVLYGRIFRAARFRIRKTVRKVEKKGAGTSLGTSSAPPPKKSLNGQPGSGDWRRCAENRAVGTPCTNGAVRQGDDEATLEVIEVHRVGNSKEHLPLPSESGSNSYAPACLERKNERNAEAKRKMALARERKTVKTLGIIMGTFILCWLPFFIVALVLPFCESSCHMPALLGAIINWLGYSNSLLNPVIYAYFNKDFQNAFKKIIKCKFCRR

[4] = target: Serotonin 2 (5-HT2) receptor (Rattus norvegicus, UniProt P30994+P08909+P14842); assay: Tested for binding affinity against 5-hydroxytryptamine 2 receptor from rat frontal cortical regions using [3H]ketanserin as radioligand; assay type: protein assay
Method in brief: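 Frontal cortex from male Sprague-Dawley rats was homogenized in Tris HCl/EDTA/MgCl2 buffer, pH 7.4, containing ascorbate and pargyline. Each triplicate tube held 5 mg wet tissue and 0.4 nM [3H]ketanserin, with nonspecific binding defined by 1.0 µM cinanserin. Incubation was 15 min at 37 °C, then glass-fiber filtration and an ice-cold wash. IC50 was converted to Ki using radioligand KD from saturation experiments.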

[5] = target: D(1A) dopamine receptor (Mus musculus, UniProt Q61616); assay: Tested for binding affinity against dopamine receptor D1
[6] = target: D(2) dopamine receptor (Homo sapiens, UniProt P14416); assay: Tested for binding affinity against dopamine receptor D2
D(2) dopamine receptor, sequence (P14416 whole entry): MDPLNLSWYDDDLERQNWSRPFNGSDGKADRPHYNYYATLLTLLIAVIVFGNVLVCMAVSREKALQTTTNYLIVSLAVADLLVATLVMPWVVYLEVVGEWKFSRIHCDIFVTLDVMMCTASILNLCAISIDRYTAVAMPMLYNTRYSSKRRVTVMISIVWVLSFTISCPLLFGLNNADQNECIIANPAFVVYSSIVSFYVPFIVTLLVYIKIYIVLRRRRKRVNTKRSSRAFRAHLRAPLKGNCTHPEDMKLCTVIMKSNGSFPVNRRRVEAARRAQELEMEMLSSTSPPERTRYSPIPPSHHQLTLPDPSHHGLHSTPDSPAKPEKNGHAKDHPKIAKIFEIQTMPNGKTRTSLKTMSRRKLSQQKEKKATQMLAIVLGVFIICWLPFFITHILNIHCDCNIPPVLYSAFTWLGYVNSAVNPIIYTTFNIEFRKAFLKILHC

Serotonin 2 (5-HT2) receptor (Rattus norvegicus), sequence (P14842 whole entry, looked up, one chain of several): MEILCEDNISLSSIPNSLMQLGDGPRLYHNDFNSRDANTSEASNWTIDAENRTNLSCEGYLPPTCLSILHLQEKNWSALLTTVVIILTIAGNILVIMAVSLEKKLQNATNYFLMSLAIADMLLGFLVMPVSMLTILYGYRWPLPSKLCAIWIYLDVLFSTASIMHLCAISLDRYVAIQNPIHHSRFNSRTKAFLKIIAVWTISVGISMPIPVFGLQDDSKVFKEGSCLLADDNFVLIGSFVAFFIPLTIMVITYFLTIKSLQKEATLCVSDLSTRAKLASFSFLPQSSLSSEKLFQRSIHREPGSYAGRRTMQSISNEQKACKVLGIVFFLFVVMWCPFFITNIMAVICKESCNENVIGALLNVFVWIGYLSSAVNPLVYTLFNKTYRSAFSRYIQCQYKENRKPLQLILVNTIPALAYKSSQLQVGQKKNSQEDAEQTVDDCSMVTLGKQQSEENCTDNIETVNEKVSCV
Serotonin 2 (5-HT2) receptor (Rattus norvegicus), sequence (P30994 whole entry, looked up, one chain of several): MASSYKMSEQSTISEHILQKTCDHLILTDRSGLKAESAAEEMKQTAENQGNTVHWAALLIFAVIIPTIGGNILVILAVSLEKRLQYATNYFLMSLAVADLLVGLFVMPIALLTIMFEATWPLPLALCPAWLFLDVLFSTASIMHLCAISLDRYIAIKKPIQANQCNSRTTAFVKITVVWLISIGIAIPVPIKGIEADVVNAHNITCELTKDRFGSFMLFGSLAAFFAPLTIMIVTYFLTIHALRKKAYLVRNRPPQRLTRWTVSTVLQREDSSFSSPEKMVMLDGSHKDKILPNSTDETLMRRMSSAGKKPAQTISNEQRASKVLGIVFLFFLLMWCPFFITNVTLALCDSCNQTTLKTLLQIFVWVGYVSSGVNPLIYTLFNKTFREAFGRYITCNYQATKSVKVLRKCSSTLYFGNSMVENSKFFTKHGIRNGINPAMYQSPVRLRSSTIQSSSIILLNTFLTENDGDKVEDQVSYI
D(1A) dopamine receptor, sequence (Q61616 whole entry): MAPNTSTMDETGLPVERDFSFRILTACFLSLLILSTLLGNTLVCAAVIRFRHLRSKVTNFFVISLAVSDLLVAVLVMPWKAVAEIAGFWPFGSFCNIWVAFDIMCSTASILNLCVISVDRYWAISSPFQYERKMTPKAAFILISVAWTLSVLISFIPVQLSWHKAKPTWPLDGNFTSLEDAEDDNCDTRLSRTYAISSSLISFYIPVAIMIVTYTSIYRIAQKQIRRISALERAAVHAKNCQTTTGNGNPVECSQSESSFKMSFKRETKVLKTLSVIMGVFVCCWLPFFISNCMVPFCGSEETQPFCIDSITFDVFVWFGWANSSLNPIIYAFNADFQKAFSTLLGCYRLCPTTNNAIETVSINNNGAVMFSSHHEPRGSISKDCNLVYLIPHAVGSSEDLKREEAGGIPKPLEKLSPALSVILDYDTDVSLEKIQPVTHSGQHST

SMILES	Ratio [1]	Ki [2] [nM]	Ki [3] [nM]	Ki [4] [nM]	Ki [5] [nM]	Ki [6] [nM]
O=C1NCN(c2ccccc2)C12CCN(CCCCc1ccccc1)CC2	> 300	> 10000	85	30	–	–
O=C(c1ccc(F)cc1)C1CCN(CCCOc2ccc(F)cc2)CC1	40	335	285	8	–	–
O=C1NCN(c2ccccc2)C12CCN(CCc1ccccc1)CC2	10	6000	1020	570	–	–
O=C1NCN(c2ccccc2)C12CCN(CCCOc1ccccc1)CC2	> 2000	> 10000	75	5	–	–
NCCCOc1ccc(F)cc1	> 5	> 10000	–	1400	–	–
O=C1NCN(c2ccccc2)C12CCNCC2	–	> 10000	> 10000	> 10000	–	–
O=C1NCN(c2ccccc2)C12CCN(CCCCOc1ccccc1)CC2	> 30	> 10000	30	325	–	–
O=C1NCN(c2ccccc2)C12CCN(CCCOc1ccc([N+](=O)[O-])cc1)CC2	> 10	> 10000	1160	600	–	–
O=C1NCN(c2ccccc2)C12CCN(CCCCc1ccc(F)cc1)CC2	650	3200	110	5	–	–
CN(C)CCCC(=O)c1ccc(F)cc1	40	3300	–	80	–	–
O=C(Nc1ccccc1)C1CCN(CCCOc2ccc(F)cc2)CC1	> 100	> 10000	–	95	–	–
CN(c1ccccc1)C1CCN(CCCOc2ccc(F)cc2)CC1	90	2870	110	32	–	–
CN(C)CCCOc1ccc(F)cc1	> 30	> 10000	–	295	–	–
O=C(CCCN1CCC2(CC1)C(=O)NCN2c1ccccc1)c1ccc(F)cc1 [SPIPERONE]	–	–	49	–	–	–
NCCCC(=O)c1ccc(F)cc1	–	> 100000	> 100000	> 100000	–	–
O=C(CCCN1CCC(C(=O)c2ccc(F)cc2)CC1)c1ccc(F)cc1 [LENPERONE]	–	–	305	–	–	–
Fc1ccc(OCCCN2CCC(Nc3ccccc3)CC2)cc1	40	3600	120	88	–	–
O=C(NC1CCN(CCCOc2ccc(F)cc2)CC1)c1ccccc1	> 140	> 10000	–	70	–	–
O=C(CCCN1CCC(Cc2ccccc2)CC1)c1ccc(F)cc1	35	1650	180	50	–	–
O=C1NCN(c2ccccc2)C12CCN(CCCc1ccccc1)CC2	> 30	> 10000	105	230	–	–
COc1ccc(OCCCN2CCC3(CC2)C(=O)NCN3c2ccccc2)cc1	> 10	> 10000	445	1000	–	–
c1ccc(CCCCN2CCN(c3ccccc3)CC2)cc1	–	–	1	–	–	–
O=C(CCCN1CCC(NC(=O)c2ccccc2)CC1)c1ccc(F)cc1	> 140	> 10000	–	70	–	–
O=C(CCCN1CCCCC1)c1ccc(F)cc1 [PRIMAPERONE]	> 70	> 10000	> 10000	140	–	–
O=C1NCN(c2ccccc2)C12CCN(CCCOc1ccc(F)cc1)CC2 [SPIRAMIDE]	2100	4300	50	2	2530	3
